Results published in ChEMBL document CHEMBL2169746, “Design, synthesis, and antitumor evaluation of 2,4,6-triaryl pyridines containing chlorophenyl and phenolic moiety” (Eur J Med Chem, 2012).

Key:
T47D = experiment: Cytotoxicity against human T47D cells after 2 days by cell counting kit-8 analysis; assay type: functional, cell-based; settings: 48 h
Summary of the method: (§1)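 Cells grown per supplier's instructions, seeded at 2-4 × 10⁴ cells/well and incubated overnight in medium with 10% FBS at 37 °C, 5% CO₂. On day 2, after 4 h FBS starvation, medium was replaced with medium containing graded compound concentrations. Absorbance read at 450 nm. IC50 from a four-parameter logistic fit. Three independent experiments in triplicate, mean ± S.D.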

HCT-15 = experiment: Cytotoxicity against human HCT15 cells after 2 days by cell counting kit-8 analysis; assay type: functional, cell-based; settings: HCT-15, 48 h; summary of the method: as §1
DU-145 = experiment: Cytotoxicity against human DU145 cells after 2 days by cell counting kit-8 analysis; assay type: functional, cell-based; settings: DU-145, 48 h; summary of the method: as §1
HEK293 = experiment: Cytotoxicity against human HEK293 cells after 2 days by cell counting kit-8 analysis; assay type: cell-based; settings: HEK293, 48 h; summary of the method: as §1
[1] = molecular target: DNA topoisomerase 2-alpha (Homo sapiens) (UniProt P11388); experiment: Inhibition of human DNA topoisomerase-2alpha-mediated relaxation of supercoiled pBR322 at 20 uM after 30 mins using ethidium bromide staining by agarose gel electrophoresis
Sequence of DNA topoisomerase 2-alpha (Homo sapiens) (P11388 whole entry): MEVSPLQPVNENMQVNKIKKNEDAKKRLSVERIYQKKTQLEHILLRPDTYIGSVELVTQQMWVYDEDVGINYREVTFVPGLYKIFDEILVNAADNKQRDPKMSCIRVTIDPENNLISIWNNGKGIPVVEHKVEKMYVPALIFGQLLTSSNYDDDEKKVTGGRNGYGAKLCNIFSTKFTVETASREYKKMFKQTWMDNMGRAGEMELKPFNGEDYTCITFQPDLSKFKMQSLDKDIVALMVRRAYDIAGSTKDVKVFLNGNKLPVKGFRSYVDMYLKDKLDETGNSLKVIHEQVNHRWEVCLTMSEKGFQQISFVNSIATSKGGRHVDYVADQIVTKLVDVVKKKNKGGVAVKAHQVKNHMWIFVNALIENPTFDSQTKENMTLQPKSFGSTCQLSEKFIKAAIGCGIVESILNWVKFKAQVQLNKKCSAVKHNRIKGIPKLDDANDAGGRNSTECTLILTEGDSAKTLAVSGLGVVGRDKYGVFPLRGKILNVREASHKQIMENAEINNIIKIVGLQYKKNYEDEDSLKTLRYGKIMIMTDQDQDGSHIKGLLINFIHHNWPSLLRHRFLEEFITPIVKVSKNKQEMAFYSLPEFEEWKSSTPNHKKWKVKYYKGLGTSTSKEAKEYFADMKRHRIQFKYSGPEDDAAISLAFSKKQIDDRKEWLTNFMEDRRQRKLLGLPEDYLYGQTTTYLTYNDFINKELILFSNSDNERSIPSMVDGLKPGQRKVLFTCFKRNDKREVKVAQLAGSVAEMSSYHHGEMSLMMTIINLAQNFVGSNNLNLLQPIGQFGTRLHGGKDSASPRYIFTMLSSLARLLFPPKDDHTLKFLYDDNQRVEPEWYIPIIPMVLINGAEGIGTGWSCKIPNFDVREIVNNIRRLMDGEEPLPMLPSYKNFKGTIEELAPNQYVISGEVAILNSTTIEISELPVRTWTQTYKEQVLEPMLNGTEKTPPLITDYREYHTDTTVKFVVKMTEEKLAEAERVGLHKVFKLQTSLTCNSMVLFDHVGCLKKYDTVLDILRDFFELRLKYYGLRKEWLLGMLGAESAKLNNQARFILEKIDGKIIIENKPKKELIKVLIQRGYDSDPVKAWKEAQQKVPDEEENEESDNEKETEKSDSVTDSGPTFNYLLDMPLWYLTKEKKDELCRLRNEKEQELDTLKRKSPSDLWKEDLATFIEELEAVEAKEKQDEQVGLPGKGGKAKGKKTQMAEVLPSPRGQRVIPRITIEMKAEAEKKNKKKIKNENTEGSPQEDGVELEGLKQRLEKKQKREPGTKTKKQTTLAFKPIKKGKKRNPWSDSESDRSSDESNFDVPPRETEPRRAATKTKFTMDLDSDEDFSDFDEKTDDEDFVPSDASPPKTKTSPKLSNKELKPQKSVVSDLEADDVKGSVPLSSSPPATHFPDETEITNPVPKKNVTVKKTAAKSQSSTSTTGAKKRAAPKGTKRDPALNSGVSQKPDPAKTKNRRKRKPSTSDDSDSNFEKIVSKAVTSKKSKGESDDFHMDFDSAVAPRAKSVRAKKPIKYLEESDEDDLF
Summary of the method: (§2)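 200 ng supercoiled pBR322 with 1 unit human topo IIα, with or without compound. Buffer was 10 mM Tris-HCl pH 7.9, 50 mM NaCl, 5 mM MgCl₂, 1 mM EDTA, 1 mM ATP and bovine serum albumin. Incubated 30 min at 30 °C, stopped with EDTA. Products run on 1% agarose gel, 25 V, 4 h, TAE buffer. Compound stocks 20 mM in DMSO.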

[2] = molecular target: DNA topoisomerase 2-alpha (Homo sapiens) (UniProt P11388); experiment: Inhibition of human DNA topoisomerase-2alpha-mediated relaxation of supercoiled pBR322 at 100 uM after 30 mins using ethidium bromide staining by agarose gel electrophoresis; summary of the method: as §2
[3] = molecular target: T1, DNA topoisomerase 1 (Homo sapiens) (UniProt P11387); experiment: Inhibition of recombinant human DNA topoisomerase-1-mediated relaxation of supercoiled pBR322 at 100 uM after 30 mins using ethidium bromide staining by agarose gel electrophoresis
T1 sequence (whole entry): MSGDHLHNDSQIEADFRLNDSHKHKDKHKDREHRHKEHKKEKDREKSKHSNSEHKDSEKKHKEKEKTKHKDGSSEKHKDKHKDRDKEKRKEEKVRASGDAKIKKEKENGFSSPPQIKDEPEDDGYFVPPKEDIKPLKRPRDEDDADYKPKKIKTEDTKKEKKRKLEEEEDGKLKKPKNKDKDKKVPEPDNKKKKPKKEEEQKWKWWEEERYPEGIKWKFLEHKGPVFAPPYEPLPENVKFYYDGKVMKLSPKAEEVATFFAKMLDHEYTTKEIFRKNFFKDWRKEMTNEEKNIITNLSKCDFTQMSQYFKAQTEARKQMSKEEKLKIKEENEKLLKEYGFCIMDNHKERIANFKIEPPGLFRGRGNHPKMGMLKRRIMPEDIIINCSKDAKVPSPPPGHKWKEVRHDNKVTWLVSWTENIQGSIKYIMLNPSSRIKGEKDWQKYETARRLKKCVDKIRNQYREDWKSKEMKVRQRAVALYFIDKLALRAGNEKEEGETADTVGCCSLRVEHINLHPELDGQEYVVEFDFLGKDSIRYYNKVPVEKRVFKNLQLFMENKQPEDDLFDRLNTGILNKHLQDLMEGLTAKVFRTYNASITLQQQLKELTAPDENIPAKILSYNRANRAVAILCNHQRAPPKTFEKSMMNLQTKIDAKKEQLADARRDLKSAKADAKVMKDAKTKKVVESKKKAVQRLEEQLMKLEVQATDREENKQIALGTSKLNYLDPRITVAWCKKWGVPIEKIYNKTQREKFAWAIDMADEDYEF
Summary of the method: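 Compounds from 20 mM DMSO stocks. 100 ng pBR322 plasmid DNA with 1 unit recombinant human topo I, with or without compound, 37 °C for 30 min. Relaxation buffer was 10 mM Tris-HCl pH 7.9, 150 mM NaCl, 0.1% BSA, 1 mM spermidine. Relaxation of supercoiled DNA assessed by gel imaging.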

Row | SMILES | IC50 (T47D) [µM] | IC50 (HCT-15) [µM] | IC50 (DU-145) [µM] | IC50 (HEK293) [µM] | inhibition [1] [%] | inhibition [2] [%] | inhibition [3] [%]
1 | Oc1ccc(-c2cc(-c3ccsc3)nc(-c3ccccc3Cl)c2)cc1 | 6.11 | 5.83 | 3.89 | 5.93 | 29.2 | 80.5 | 4.1
2 | Oc1cccc(-c2cc(-c3cccc(Cl)c3)nc(-c3ccco3)c2)c1 | 3.57 | 2.46 | 2.02 | 2.53 | 4.8 | 70.1 | 5.5
3 | Oc1cccc(-c2cc(-c3ccncc3)nc(-c3ccccc3Cl)c2)c1 | – | – | – | – | – | 0.7 | 0
4 | COc1cc([C@@H]2c3cc4c(cc3[C@@H](O[C@@H]3O[C@@H]5CO[C@@H](C)O[C@H]5[C@H](O)[C@H]3O)[C@H]3COC(=O)[C@H]23)OCO4)cc(OC)c1O [ETOPOSIDE] | 2.39 | 1.17 | 1.21 | 1.21 | 20 | – | –
5 | Oc1cccc(-c2cc(-c3cccnc3)nc(-c3ccccc3Cl)c2)c1 | – | – | – | – | – | 0 | 0
6 | Oc1ccc(-c2cc(-c3ccc(Cl)cc3)nc(-c3cccnc3)c2)cc1 | 29.3 | 20.7 | 22.8 | 27.4 | 11.9 | 59.1 | 18.8
7 | Oc1ccc(-c2cc(-c3ccncc3)nc(-c3ccc(Cl)cc3)c2)cc1 | – | – | – | – | – | 2.4 | 5.9
8 | CC[C@@]1(O)C(=O)OCc2c1cc1n(c2=O)Cc2cc3ccccc3nc2-1 [CAMPTOTHECIN] | 1.53 | 1.38 | 1.06 | 1.01 | – | – | –
9 | Oc1cccc(-c2cc(-c3ccc(Cl)cc3)nc(-c3cccs3)c2)c1 | 10.5 | 9.28 | 11.6 | 11.8 | 54.2 | 75.5 | 15.1
10 | Oc1cccc(-c2cc(-c3ccc(Cl)cc3)nc(-c3ccsc3)c2)c1 | 11.5 | 8.85 | 11.6 | 11.2 | 38.3 | 71.6 | 11.7
11 | Oc1cccc(-c2cc(-c3ccsc3)nc(-c3cccc(Cl)c3)c2)c1 | 3.54 | 2.51 | 3.33 | 3.18 | 15.4 | 80.1 | 26.2
12 | Oc1cccc(-c2cc(-c3cccc(Cl)c3)nc(-c3cccs3)c2)c1 | 3.41 | 2.61 | 2.65 | 3.15 | 39 | 80.4 | 7.6
13 | Oc1cccc(-c2cc(-c3ccccn3)nc(-c3ccccc3Cl)c2)c1 | – | – | – | – | – | 19.1 | 0
14 | Oc1cccc(-c2cc(-c3ccncc3)nc(-c3cccc(Cl)c3)c2)c1 | – | – | – | – | – | 13.9 | 0
15 | Oc1ccc(-c2cc(-c3cccnc3)nc(-c3ccccc3Cl)c2)cc1 | – | – | – | – | – | 0 | 0.9
16 | Oc1ccc(-c2cc(-c3ccccn3)nc(-c3ccccc3Cl)c2)cc1 | – | – | – | – | – | 21.1 | 5.2
17 | Oc1ccc(-c2cc(-c3ccncc3)nc(-c3cccc(Cl)c3)c2)cc1 | – | – | – | – | – | 0 | 29.2
18 | Oc1cccc(-c2cc(-c3ccc(Cl)cc3)nc(-c3cccnc3)c2)c1 | 18.1 | 16.8 | 26.8 | 39.5 | 10.6 | 40.4 | 2.8

Row | SMILES | IC50 (T47D) [µM] | IC50 (HCT-15) [µM] | IC50 (DU-145) [µM] | IC50 (HEK293) [µM] | inhibition [1] [%] | inhibition [2] [%] | inhibition [3] [%]
19 | COc1cccc2c1C(=O)c1c(O)c3c(c(O)c1C2=O)C[C@@](O)(C(=O)CO)C[C@@H]3O[C@H]1C[C@H](N)[C@H](O)[C@H](C)O1 [DOXORUBICIN] | 1.05 | 1.03 | 1.1 | 1.34 | – | – | –
20 | Oc1ccc(-c2cc(-c3ccc(Cl)cc3)nc(-c3ccco3)c2)cc1 | 6.26 | 7.02 | 7.28 | 5.72 | 36.2 | 84.1 | 15.8
21 | Oc1cccc(-c2cc(-c3ccncc3)nc(-c3ccc(Cl)cc3)c2)c1 | 3.33 | 2.63 | 2.51 | 2.89 | 12.9 | 51.7 | 8
22 | Oc1ccc(-c2cc(-c3ccncc3)nc(-c3ccccc3Cl)c2)cc1 | – | – | – | – | – | 0 | 9.9
23 | Oc1cccc(-c2cc(-c3ccsc3)nc(-c3ccccc3Cl)c2)c1 | 2.44 | 2.5 | 1.97 | 2.72 | 15.7 | 77.1 | 0
24 | Oc1ccc(-c2cc(-c3ccsc3)nc(-c3cccc(Cl)c3)c2)cc1 | 7.39 | 5.76 | 6.22 | 2.67 | 0 | 83.7 | 26
25 | Oc1ccc(-c2cc(-c3cccs3)nc(-c3ccccc3Cl)c2)cc1 | 5.87 | 5.43 | 4.19 | 5.22 | 8.2 | 78.3 | 2.2
26 | Oc1ccc(-c2cc(-c3ccc(Cl)cc3)nc(-c3ccccn3)c2)cc1 | 25.9 | 21.3 | 22.5 | 27.2 | 13.1 | 66.7 | 12.7
27 | Oc1cccc(-c2cc(-c3ccco3)nc(-c3ccccc3Cl)c2)c1 | 2.01 | 2.23 | 1.63 | 1.86 | 8.6 | 77.9 | 0
28 | Oc1cccc(-c2cc(-c3ccccc3)nc(-c3ccccc3Cl)c2)c1 | 2.92 | 2.93 | 1.48 | 1.76 | 23 | 83 | 3.2
29 | Oc1cccc(-c2cc(-c3ccccc3)nc(-c3ccc(Cl)cc3)c2)c1 | 11.3 | 8.11 | 11.2 | 11.6 | 53 | 76.3 | 7.1
30 | Oc1ccc(-c2cc(-c3ccco3)nc(-c3ccccc3Cl)c2)cc1 | 5.48 | 5.46 | 5.3 | 4.31 | 7.7 | 77.8 | 3.9
31 | Oc1cccc(-c2cc(-c3cccs3)nc(-c3ccccc3Cl)c2)c1 | 3.99 | 2.79 | 1.7 | 2.6 | 10.7 | 78.9 | 2.7
32 | Oc1ccc(-c2cc(-c3cccc(Cl)c3)nc(-c3ccco3)c2)cc1 | 5.22 | 8.02 | 5.75 | 2.88 | 0 | 71.3 | 25.5
33 | Oc1cccc(-c2cc(-c3ccc(Cl)cc3)nc(-c3ccco3)c2)c1 | 10.5 | 10.2 | 11.4 | 8.19 | 16.7 | 63.8 | 27.1
34 | Oc1ccc(-c2cc(-c3ccccc3)nc(-c3ccccc3Cl)c2)cc1 | 5.46 | 4.99 | 2.8 | 3.93 | 5.5 | 77.5 | 13.6
35 | Oc1cccc(-c2cc(-c3cccnc3)nc(-c3cccc(Cl)c3)c2)c1 | – | – | – | – | – | 0 | 27.6
36 | Oc1cccc(-c2cc(-c3cccc(Cl)c3)nc(-c3ccccn3)c2)c1 | – | – | – | – | – | 2.4 | 0.4
